# Laboratory results: ChEMBL document CHEMBL2380270, “Radiosynthesis and first evaluation in mice of [(18)F]NS14490 for molecular imaging of α7 nicotinic acetylcholine receptors” (Bioorg Med Chem, 2013)
# Columns and labels:
# [1] = tested on: Heart; test: Biodistribution in CD1 mouse heart at 200 to 300 kBq, iv measured at 30 mins by gamma counting analysis; assay type: ADME, organism-based; conditions: in vivo, 0.5 h
# Procedure, shortened: (§1)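 Female CD-1 mice, 200–300 kBq radiotracer given iv, n = 3 per time point. Animals anaesthetised for blood and urine sampling, then killed by cervical dislocation at 5, 15, 30 or 60 min p.i. Organs removed, weighed and gamma-counted; uptake expressed as % injected dose per g wet tissue.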
# [2] = tested on: Brain; test: Biodistribution in CD1 mouse brain at 200 to 300 kBq, iv measured at 30 mins by gamma counting analysis; assay type: ADME, organism-based; conditions: in vivo, 0.5 h; procedure, shortened: as §1
# [3] = tested on: Blood; test: Biodistribution in CD1 mouse blood at 200 to 300 kBq, iv measured at 30 mins by gamma counting analysis; assay type: ADME, organism-based; conditions: in vivo, 0.5 h; procedure, shortened: as §1
# [4] = tested on: Pancreas; test: Biodistribution in CD1 mouse pancreas at 200 to 300 kBq, iv measured at 15 mins by gamma counting analysis; assay type: ADME, organism-based; conditions: in vivo, 0.25 h
# Procedure, shortened: (§2)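 Female CD-1 mice received 200–300 kBq [18F]radiotracer intravenously. Blood and urine were sampled under anaesthesia, then mice were killed by cervical dislocation at 5, 15, 30 or 60 min p.i. (n = 3; control at 60 min n = 7). Organs were removed and weighed, activity was gamma-counted, and uptake was expressed as % injected dose per g wet tissue.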
# [5] = tested on: Mus musculus; test: Biodistribution in CD1 mouse thymus at 200 to 300 kBq, iv measured at 15 mins by gamma counting analysis; assay type: ADME, organism-based; conditions: in vivo, 0.25 h; procedure, shortened: as §2
# [6] = tested on: Spleen; test: Biodistribution in CD1 mouse spleen at 200 to 300 kBq, iv measured at 15 mins by gamma counting analysis; assay type: ADME, organism-based; conditions: in vivo, 0.25 h; procedure, shortened: as §2
# [7] = Biodistribution in CD1 mouse urine at 200 to 300 kBq, iv measured at 15 mins by gamma counting analysis; assay type: ADME, organism-based; conditions: in vivo, 0.25 h
# Procedure, shortened: (§3)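 Female CD-1 mice given 200–300 kBq tracer intravenously. Animals anaesthetised for blood and urine sampling, then killed by cervical dislocation at 5, 15, 30 or 60 min (n = 3 per time; n = 7 at 60 min). Organs removed and weighed, activity gamma-counted, expressed as % injected dose per g wet weight. Blocking arm: 10 mg/kg i.p. in 0.9% saline, 10 min before tracer; two-tailed unpaired t test versus control.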
# [8] = tested on: Mus musculus; test: Biodistribution in CD1 mouse small intestine at 200 to 300 kBq, iv measured at 15 mins by gamma counting analysis; assay type: ADME, organism-based; conditions: in vivo, 0.25 h; procedure, shortened: as §2
# [9] = tested on: Stomach; test: Biodistribution in CD1 mouse stomach at 200 to 300 kBq, iv measured at 15 mins by gamma counting analysis; assay type: ADME, organism-based; conditions: in vivo, 0.25 h; procedure, shortened: as §2
# [10] = tested on: Muscle tissue; test: Biodistribution in CD1 mouse muscle at 200 to 300 kBq, iv measured at 5 mins by gamma counting analysis; assay type: ADME, organism-based; conditions: in vivo; procedure, shortened: as §2
# [11] = tested on: Pancreas; test: Biodistribution in CD1 mouse pancreas at 200 to 300 kBq, iv measured at 5 mins by gamma counting analysis; assay type: ADME, organism-based; conditions: in vivo; procedure, shortened: as §2
# [12] = tested on: Spleen; test: Biodistribution in CD1 mouse spleen at 200 to 300 kBq, iv measured at 5 mins by gamma counting analysis; assay type: ADME, organism-based; conditions: in vivo; procedure, shortened: as §2
# [13] = tested on: Kidney; test: Biodistribution in CD1 mouse kidney at 200 to 300 kBq, iv measured at 5 mins by gamma counting analysis; assay type: ADME, organism-based; conditions: in vivo; procedure, shortened: as §1
# [14] = Biodistribution in CD1 mouse urine at 200 to 300 kBq, iv measured at 5 mins by gamma counting analysis; assay type: ADME, organism-based; conditions: in vivo; procedure, shortened: as §3
# [15] = tested on: Mus musculus; test: Biodistribution in CD1 mouse large intestine at 200 to 300 kBq, iv measured at 5 mins by gamma counting analysis; assay type: ADME, organism-based; conditions: in vivo; procedure, shortened: as §1
# [16] = tested on: Mus musculus; test: Biodistribution in CD1 mouse small intestine at 200 to 300 kBq, iv measured at 5 mins by gamma counting analysis; assay type: ADME, organism-based; conditions: in vivo; procedure, shortened: as §2
# [17] = tested on: Heart; test: Biodistribution in CD1 mouse heart at 200 to 300 kBq, iv measured at 5 mins by gamma counting analysis; assay type: ADME, organism-based; conditions: in vivo; procedure, shortened: as §1
# [18] = tested on: Mus musculus; test: Biodistribution in CD1 mouse adrenal at 200 to 300 kBq, iv measured at 60 mins by gamma counting analysis in presence of SSR180711; assay type: ADME, organism-based, Adrenal gland; conditions: in vivo, 1 h
# Procedure, shortened: (§4)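 Blocking study in female CD-1 mice, n = 7 per blocker, with a matching control group. SSR180711 or NS6740 given at 10 mg kg⁻¹ ip in 0.9% saline 10 min before iv radiotracer (200–300 kBq). Organs taken at 60 min p.i., weighed and gamma-counted; uptake as % ID per g wet weight. Compared with control by two-tailed independent Student's t test.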
# [19] = Biodistribution in CD1 mouse urine at 200 to 300 kBq, iv measured at 60 mins by gamma counting analysis in presence of SSR180711; assay type: ADME, organism-based; conditions: in vivo, 1 h; procedure, shortened: as §3
# [20] = tested on: Mus musculus; test: Biodistribution in CD1 mouse small intestine at 200 to 300 kBq, iv measured at 60 mins by gamma counting analysis in presence of SSR180711; assay type: ADME, organism-based; conditions: in vivo, 1 h
# Procedure, shortened: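 Blocking design in female CD-1 mice, n = 7 per group. The blocker was given at 10 mg kg^-1 i.p. in 0.9% saline 10 min before i.v. 200–300 kBq [18F]radiotracer. Mice were killed at 60 min p.i. and organs weighed and gamma-counted as % ID per g wet weight. Blocked groups were compared with controls by two-tailed independent Student's t test.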
# [21] = tested on: Heart; test: Biodistribution in CD1 mouse heart at 200 to 300 kBq, iv measured at 60 mins by gamma counting analysis in presence of SSR180711; assay type: ADME, organism-based; conditions: in vivo, 1 h; procedure, shortened: as §4
# [22] = tested on: Brain; test: Biodistribution in CD1 mouse brain at 200 to 300 kBq, iv measured at 60 mins by gamma counting analysis in presence of SSR180711; assay type: ADME, organism-based; conditions: in vivo, 1 h; procedure, shortened: as §4
# [23] = tested on: Zone of skin; test: Biodistribution in CD1 mouse skin at 200 to 300 kBq, iv measured at 60 mins by gamma counting analysis; assay type: ADME, organism-based; conditions: in vivo, 1 h; procedure, shortened: as §2
# [24] = tested on: Mus musculus; test: Biodistribution in CD1 mouse adrenal at 200 to 300 kBq, iv measured at 60 mins by gamma counting analysis; assay type: ADME, organism-based, Adrenal gland; conditions: in vivo, 1 h; procedure, shortened: as §1
# [25] = tested on: Urinary bladder; test: Biodistribution in CD1 mouse bladder at 200 to 300 kBq, iv measured at 60 mins by gamma counting analysis; assay type: ADME, organism-based; conditions: in vivo, 1 h; procedure, shortened: as §1
# [26] = tested on: Stomach; test: Biodistribution in CD1 mouse stomach at 200 to 300 kBq, iv measured at 60 mins by gamma counting analysis; assay type: ADME, organism-based; conditions: in vivo, 1 h; procedure, shortened: as §2
# [27] = tested on: Heart; test: Biodistribution in CD1 mouse heart at 200 to 300 kBq, iv measured at 60 mins by gamma counting analysis; assay type: ADME, organism-based; conditions: in vivo, 1 h; procedure, shortened: as §1
# [28] = tested on: Muscle tissue; test: Biodistribution in CD1 mouse muscle at 200 to 300 kBq, iv measured at 30 mins by gamma counting analysis; assay type: ADME, organism-based; conditions: in vivo, 0.5 h; procedure, shortened: as §2
# [29] = tested on: Mus musculus; test: Biodistribution in CD1 mouse adrenal at 200 to 300 kBq, iv measured at 30 mins by gamma counting analysis; assay type: ADME, organism-based, Adrenal gland; conditions: in vivo, 0.5 h; procedure, shortened: as §1
# [30] = tested on: Urinary bladder; test: Biodistribution in CD1 mouse bladder at 200 to 300 kBq, iv measured at 30 mins by gamma counting analysis; assay type: ADME, organism-based; conditions: in vivo, 0.5 h; procedure, shortened: as §1
# [31] = tested on: Kidney; test: Biodistribution in CD1 mouse kidney at 200 to 300 kBq, iv measured at 30 mins by gamma counting analysis; assay type: ADME, organism-based; conditions: in vivo, 0.5 h; procedure, shortened: as §1
# [32] = tested on: Liver; test: Biodistribution in CD1 mouse liver at 200 to 300 kBq, iv measured at 30 mins by gamma counting analysis; assay type: ADME, organism-based; conditions: in vivo, 0.5 h; procedure, shortened: as §2
# [33] = tested on: Mus musculus; test: Biodistribution in CD1 mouse large intestine at 200 to 300 kBq, iv measured at 30 mins by gamma counting analysis; assay type: ADME, organism-based; conditions: in vivo, 0.5 h; procedure, shortened: as §1
compound,measurement,setting,value
O=C(Oc1ccc(Br)cc1)N1CCN2CCC1CC2 [SSR180711],Drug uptake,[1],2.41 % ID/g
same,Drug uptake,[2],0.18 % ID/g
same,Drug uptake,[3],1.01 % ID/g
same,Drug uptake,[4],5.48 % ID/g
same,Drug uptake,[5],2.98 % ID/g
same,Drug uptake,[6],8.23 % ID/g
same,Drug uptake,[7],122 % ID/g
same,Drug uptake,[8],6.72 % ID/g
same,Drug uptake,[9],5.45 % ID/g
same,Drug uptake,[10],1.59 % ID/g
same,Drug uptake,[11],5.16 % ID/g
same,Drug uptake,[12],4.22 % ID/g
same,Drug uptake,[13],10.6 % ID/g
same,Drug uptake,[14],23.9 % ID/g
same,Drug uptake,[15],1.36 % ID/g
same,Drug uptake,[16],3.44 % ID/g
same,Drug uptake,[17],3.35 % ID/g
same,Drug uptake,[18],3.65 % ID/g
same,Drug uptake,[19],270 % ID/g
same,Drug uptake,[20],15.9 % ID/g
same,Drug uptake,[21],1.81 % ID/g
same,Drug uptake,[22],0.15 % ID/g
same,Drug uptake,[23],1.94 % ID/g
same,Drug uptake,[24],3.01 % ID/g
same,Drug uptake,[25],1.88 % ID/g
same,Drug uptake,[26],8.13 % ID/g
same,Drug uptake,[27],1.84 % ID/g
same,Drug uptake,[28],1.26 % ID/g
same,Drug uptake,[29],4.61 % ID/g
same,Drug uptake,[30],2.08 % ID/g
same,Drug uptake,[31],8.5 % ID/g
same,Drug uptake,[32],8.51 % ID/g
same,Drug uptake,[33],2.7 % ID/g
